From the RNAGym collection of RNA variant scans (doi:10.1126/science.aae0568) come the findings set out here.

Variants at the floor of the assay were thinned out.

Sequences and labels used below:
B1: tRNA (parent)
chain: GUUCCGUUGGCGUAAUGGUAACGCGUCUCCCUCCUAAGGAGAAGACUGCGGGUUCGAGUCCCGUACGGAACG

Variants of B1 are the subject of the data set. The data set can be described thus: yeast fitness relative to wild type (ratio to wild type); higher = fitter; tRNA-Arg(CCU), competitive growth, 37 C, YPD. The gist of the method:
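Variants of the tRNA-Arg(CCU) gene, chemically synthesised with a 3% per-site mutation rate at 69 sites, were placed at the native genomic locus in Saccharomyces cerevisiae. The pooled strains were competed in YPD at 37°C for 24 hours in six parallel replicates. Gene amplicons from the start population and from each end population were read by 100-nucleotide paired-end sequencing. Darwinian fitness relative to wild type came from changes in genotype frequencies; genotypes needed ≥ 100 starting reads, and estimates < 0.5 were set to 0.5.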
In the case of GUUCCGUUGGUGUUAUGGUAACGGGUCUCCCUCCUAAGGAGAAGACUGCGGGUUUGAGUCCCGUACGGAACG, the yeast fitness is ≤ 0.5.

For GUUCCGUUGGUGUAGUGGUAACGCGUCUCCCUCCUUAGGAGAUGAGUGCGGGUUCGAGUCCAGUACGGAACG, the yeast fitness worked out at 0.635.

As to GUUCCGUUGGUGUAAUGGUGACGGGUCUCCCUCCUAAGGAGAAGACUGCGGGUUCGAGUCCCGUACGGAACG, the yeast fitness came to 0.506.

GUUCCGUUGGUGUACUGGUAACGCGUCUCCCUCCUAAGGAGAAAACUGCGGGUUCGAGUCCCGUUCGGAACG: the yeast fitness was ≤ 0.5.

GUUCCGUUGGUGUGAUGGUAACGGGUUUCCCUCCUGAGGAACAGACUGCGGGUUCGAGUCCCGUACGGAACG: the yeast fitness is ≤ 0.5.

Take GUUCCGUUGGUGUAGUGGUAACGCGUCUCCCUCCUAAGGAGAAGACUGCGGGUUCGAGUCCCGUGCGGAACG: the yeast fitness came to 0.766.

As to GUUCCGUUGGUGUACUGGUAACGCGUCUUCCUCCUAGGGAGAAGACUGCGGGUUCGAGUCCCGUACGGAACG, the yeast fitness came out at 0.535.

For GUUCCGUUGGUGUACUGGUAGCGCGUCUUCCUCCUAGGGAGAAGACUGCGGGUUCGAGUCCCGUACGGAACG, the yeast fitness is ≤ 0.5.

For the variant GUUCCGUUGGUGUUAUGGUAACGGGUCUCCCUCCUAAGGAGAAAACUGUGGGUUCGAGUCCCGUACGGAACG, the yeast fitness is ≤ 0.5.

Regarding GUUCCGUUGGUGUAGUGGUAACGCGUGUCCCUCCUAAGGAGAAGAUUGCGGGUUCGAGUCCCGUACGGAACG, the yeast fitness came out at 0.548.

As for GUUCCGUUGGUGUUAUGAUAACGCGUCUCCCUCCUAAGGAACAGACUGCCGGUUCGAGUCCCGUACGGAGCG, the yeast fitness worked out at 0.552.

As for GUUCCGUUGGUGUGAUGGUAACGCGUCUCCAUCCUAAGGAGGAGACUGCGGGUUCGAGUCCCGUACGGAACG, the yeast fitness is ≤ 0.5.

Turning to GUUCCGUUGGUGUAGUGGUAACGCGUCUCCCUCCUAAGGAGAAGAAUGCGGGUUCGAGUCCGGUACGAAACG, the yeast fitness was ≤ 0.5.

As to GUUCCGUUGGUGUAGUGGUAACGCGUCUCCCUCCUAAGGAGAAGACUCCGGGUUCGAGUCCCGUACGGAACG, the yeast fitness was 0.511.

With GUUCCGUUGGUGUAUUGGUAACGCGUCUCCCUCCUAAGGAGAAGACUGCGGGUUCGAGUUCCGUACCGAACG, the yeast fitness was ≤ 0.5.

As for GUUCCGUUGGUGUCAGGGUAACGCGUCUACCUCCUAAGGAGAAGACUGCGGGUUCGAGUCCCGUACGCAACG, the yeast fitness was determined as 0.585.

For the variant GUUCCGUUGGUGUACUGGUAGCGGGUCACCCUCCUAAGGAGAAGACUGCGGGUUCGAGUCCCGUACGGAACG, the yeast fitness was ≤ 0.5.

As for GUUCCGUUGGUGUAGUGGUAACGCGGCCCCCUACUAAGGAGAAGACUGCGGGUUGGAGUCCCGUACGGAACG, the yeast fitness was ≤ 0.5.

With GUUCCGUUGGUGUACUGGUAACGCGUCUUCCUCCUAGGGAGAAGACUGCGGGUUCGAGUCCCAUACGGAACG, the yeast fitness is ≤ 0.5.

On to GUUCCGUUGGUGUUAUGGUAACGCGUCUCCCUCCUAAGGGGCGGACUGCGGGUUCGAGUCCCGUACGGAACG, for which the yeast fitness is ≤ 0.5.

In the case of GUUCCGUUGGUGUAGUGGUAACACGUCUCCCUCCUAAGGAGAAGACUGCGGGUUCGAGUAUCCUAUGGAACG, the yeast fitness is ≤ 0.5.

Consider GUUCCGUUGGUGUACUGGUAACGCGUCUCCCUCCUAAGGAGAACAAUGCGGGUUCGAGUCCCGUACGGAACG, for which the yeast fitness was ≤ 0.5.

Regarding GUUCCGUUGGUGUACUGGUAACGCGUAUCCCUCCUAAGCAGAAGACUGCGGGUUCGAGUCCCGUCCGGAACG, the yeast fitness stood at 0.531.

With GUUCCGUUGGUGUACUGGUAACGCGUCUCCCUCCUAAGGUGAAGACUGCGGGUUCGAGUCCCGUACGGAACG, the yeast fitness was determined as 0.543.

Regarding GUUCCGUUGGUGUUAUGGUAACGGGUCUCCCUCCUAAGGAGGAGACUGCGGGUUCGAGUCCCGUACGGAACG, the yeast fitness came out at 0.54.

With GUUCCGUUGGUGUUAUGAUAACGCGUCUCCUUCCUAAGGAGAAGAGAGCGGGUUCGAGUCCCGUCCGGAACG, the yeast fitness is ≤ 0.5.

For the variant GUUCCGUUGGUGUAGUGGUAACGCGUCUCCCUCCUAAGGAGAAGAAUGCGGGUUCGGGUCCCGUACGGAACG, the yeast fitness was 0.629.

As for GUUCCGUUGGUGUGAUGGUAACGCGUCUUCCUCCUAAGAAGAAGACUGCGGGUUCGAGUCCCGUACGGAACG, the yeast fitness was ≤ 0.5.

For GUUCCGUUGGUGUAAUGGUCACGCGUCUCCCUCCUAAGGAGAAGACUGCGGGUUCGAGUCCCGUACGGCACG, the yeast fitness was found to be 0.627.

With GUUCCGUUGGUGUAGUGGUAACGCGUCUGCCUCCUAAGGAGAAGACUACGGGUUCGAGUCCUGUAUGGAACG, the yeast fitness worked out at 0.535.

For GUUCCGUUGGUGUAGUGGUAACGCGUCUCCCUCCUAAGGAGAAGGCUGCGGGUUCGAGUCCCGUACGGAACG, the yeast fitness worked out at 0.599.

Regarding GUUCCGUUGGUGUGAUGGUAACGCGUCUCCCUCCUACGGAGAAGACUGUGGGUUCGAGUCCCGUACGGAACG, the yeast fitness was ≤ 0.5.

Regarding GUUCCGUUGGUGUAUUGGUAACGCGUCUCCCUCCUAAGGAGAAGACUGCGGGUUCGGGUCCCGUACGGCACG, the yeast fitness is ≤ 0.5.

Turning to GUUCCGUUGGUGUGAUGGUAACGCGUCUCCCUCCUAAGGAGAAGACUGAGGGUUCGAGUCCCGUACGGAACG, the yeast fitness is ≤ 0.5.

For GUUCCGUUGGUGUGAUGGUAACGCGUAUCCCUCCUAAGGAGAAGACUACGGGAUCGAGUCGCGUACGGAACG, the yeast fitness was ≤ 0.5.

In the case of GUUCCGUUGGUGUAGUGGUAACGCGGCUCCCUACUAAGGAGAAGACUGCGGGUUGGAGUCCCGUACGGAACG, the yeast fitness was ≤ 0.5.

For the variant GUUCCGUUGGUGUAGUGGUAGCGCGUCUCCCUCUUAAGGAGAAAACUGCGGGUUCGAGUCACGUACGGACCG, the yeast fitness was ≤ 0.5.

On to GUUCCGUUGGUGUGAUGGUACCGCGUCUUCCUCCUAGGGAGAAGACUGCGGGUUUGAGUCCCGUACGGAACG, for which the yeast fitness is ≤ 0.5.
